Compound activity: PubChem BioAssay, several laboratories
Compounds with a hit are over-represented: about 2.5% of the library has one in this group of screens.
SR-BI DiI-HDL act – enhances SR-BI lipid uptake from DiI-HDL | 0.096% of 320,000 active | activation, % at 12.5 µM | AID 504775 | CHO ldlA[mSR-BI] cells, DiI-HDL uptake fluorescence, 3 h; 100 = double the neutral-control signal;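 active = mean replicate activation of at least 60% and every replicate at or above 60%; inconclusive = mean or all-replicate condition met, but not both; inactive = mean below 60% and not all replicates reaching 60%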
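Test system: SR-BI-overexpressing, LDLR-lacking CHO cells. Measured by: DiI fluorescence, bottom read. Medium: Ham's F12 with 0.5% BSA, HEPES 25 mM, pH 7.4. Timing: 3 h uptake period with compound, 37 °C.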
H9c2 TAG inh – reduces triacylglycerol accumulation in H9c2 cells; Nile Red lipid (TAG) fluorescence; cells loaded with 200 µM oleic acid; inhibition, % at 12.5 µM; 0.66% of 230,000 active;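 active = pattern-corrected inhibition of lipid staining of at least 50% with the nuclear-stain viability signal not falling by more than 50%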
Vif imaging – inhibitors of HIV Vif | AID 602346 | 0.35% of 340,000 active | inhibition, % at 7.49 µM | HEK293T cells, Vif self-association by quenched fluorescence, imaging, 24 h; in the data active = inhibition above about 50%, passing the limit was not always enough; inconclusive = no clear call, values can overlap the other calls; inactive = below about 31%
SR-BI DiI inh – inhibitors of mouse SR-BI mediated HDL lipid uptake | 0.96% of 320,000 active | inhibition, % at 12.5 µM | Q61009 | ldlA[mSR-BI] CHO cells, DiI-HDL uptake fluorescence, 3 h;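 active = mean replicate inhibition of at least 70% and a set share of replicates each scoring 70 or more; inconclusive = meets just one of the two criteria; inactive = fails both criteria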
Target sequence (Q61009 whole entry, looked up): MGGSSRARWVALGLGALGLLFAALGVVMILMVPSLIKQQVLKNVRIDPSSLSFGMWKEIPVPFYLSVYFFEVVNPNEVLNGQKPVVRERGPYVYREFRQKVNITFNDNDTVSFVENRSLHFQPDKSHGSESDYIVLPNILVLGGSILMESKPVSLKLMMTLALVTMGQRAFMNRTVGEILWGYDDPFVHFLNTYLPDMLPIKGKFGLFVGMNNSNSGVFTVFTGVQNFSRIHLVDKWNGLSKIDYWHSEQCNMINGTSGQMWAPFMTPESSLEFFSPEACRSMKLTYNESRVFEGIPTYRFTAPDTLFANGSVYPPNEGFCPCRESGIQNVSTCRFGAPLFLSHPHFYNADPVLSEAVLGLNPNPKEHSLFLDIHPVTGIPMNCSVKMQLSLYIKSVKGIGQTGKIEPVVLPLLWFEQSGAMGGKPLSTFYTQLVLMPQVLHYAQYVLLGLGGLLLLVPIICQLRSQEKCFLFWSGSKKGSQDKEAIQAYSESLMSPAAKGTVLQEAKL
SMARCA2 activ – activators of SMARCA2 function; MG213 cells, MMTV-luciferase reporter, dexamethasone, overnight; activation, % at 9.1 µM; 1% of 370,000 active; in the data active = activation above about 7.8%
SMARCA2 conf – confirmation of SMARCA2 (BRM) function activators; shares compounds with SMARCA2 activ; MG213 cells, MMTV-luciferase with dexamethasone, luminescence, overnight; MG213 cells expressing E1A, Rb sequestered; DMSO wells 0%, reference activator 100%; activation, % at 9.1 µM; 30% of 3,500 active; AID 652260;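 active = activation above its plate's cutoff, the mean activation of tested wells plus 3 SD, cut at about 7.9% in these data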
VP16 Luc act – counter-screen for SMARCA2 activators: GAL4-VP16 luciferase reporter activation; shares compounds with SMARCA2 activ; HEK293 GAL4-VP16 pG5luc reporter, luciferase luminescence; scaled: DMSO wells 0%, SAHA wells 100%; activation, % at 9.1 µM; 41% of 3,500 active;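 active = activation above the solvent-only control well mean plus 3 SD, averaged across control plates, cut at about 5.2% in these data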
A number is an active result; n = inactive; u = inconclusive; x = no result shown.

SMILES	SR-BI DiI-HDL act	H9c2 TAG inh	Vif imaging	SR-BI DiI inh	SMARCA2 activ	SMARCA2 conf	VP16 Luc act
Cc1ccccc1N(C(=O)c1snc(C(N)=O)c1N)C(C(=O)NC1CCCCC1)c1ccc(O)cc1 (stereo not given)	x	x	n	x	n	x	x
O=C(NC(=S)Nc1ccc(O)cc1)C1CCCC1	n	n	n	n	n	x	x
COc1ccc2c(c1OC)C(=O)N(c1cccc(C(F)(F)F)c1)C2	n	x	n	n	8.5	n	8.9
N=c1n(CCN2CCCC2)c2ccccc2n1CC(O)c1ccc(Cl)c(Cl)c1 (stereo not given)	n	x	n	n	14	n	n
O=C(/C=C/c1ccccc1)c1ccc(NC2=NCCCS2)cc1	n	x	n	n	n	x	x
NC(=O)c1ccc(NC(=O)COC(=O)C2CC3C=CC2C3)cc1 (stereo not given)	n	n	n	n	n	x	x
COC(=O)[C@]12C[C@H](CC(=O)NCc3cccc(C(F)(F)F)c3)C(=O)N(Cc3ccccc3)C1=C[C@H](COCc1ccccc1)O[C@@H]2C	x	x	x	x	n	x	x
Oc1cccc2ccc(/C=C/c3ccccc3Cl)nc12	n	x	n	n	12	n	11
CC(C)c1ccc2[nH]c3nc(SCC(=O)N4CCOCC4)nnc3c2c1	n	n	n	n	9.7	n	5.8
O=C(NCc1ccccn1)C1CCCCC1	n	n	n	n	n	x	x
Fc1cccc(-c2cc3nc4c(c(NCc5ccco5)n3n2)CCCC4)c1	n	x	n	n	8.4	n	11
C=CCN=C1NC(c2cccc(Cl)c2)C(C(=O)OC)=C(C)N1C (stereo not given)	x	x	x	x	n	x	x
Cc1csc(C(=O)NN)c1N(C)C	n	n	n	n	9.1	n	n
CN1C(=O)[C@@]2(O[C@H]3[C@H]4C=C[C@@H]([C@H]5C(=O)N(Cc6ccccc6)C(=O)[C@@H]45)N3C3=C2C(=O)CC3)c2ccccc21	x	x	x	x	n	x	x
O=C1NC(c2ccc(Br)cc2)c2c(-c3ccccc3)n[nH]c21 (stereo not given)	x	x	x	x	n	x	x
COC(=O)[C@]12C[C@H](CC(=O)NCCC(C)C)C(=O)N(Cc3cccc4ccccc34)C1=C[C@H](COCc1ccccc1)O[C@@H]2C	x	x	x	x	n	x	x
CC(=O)C1=C(C)N(Cc2ccc(Cl)cc2)C(=S)NC1c1ccc(Cl)cc1 (stereo not given)	x	x	x	x	n	x	x
Cn1cccc1C(=O)N1CCN(S(=O)(=O)c2ccc(Br)s2)CC1	x	x	x	x	n	x	x
Cc1cc(C)n2nc(C(=O)NCc3ccccc3)cc2n1	n	x	x	n	n	x	x
CCOc1ccc(C(=O)/C=C/Nc2ccc(S(=O)(=O)N=C(N)N)cc2)cc1	n	x	n	n	8.1	n	n
COc1ccccc1/C=C/c1ccc2cccc(O)c2n1	n	x	n	n	n	x	x
O=C(NCCc1ccccc1)C1CCN(C(=O)c2ccc(F)cc2)CC1	n	x	n	n	n	x	x
COc1cc(/C=C/c2nc3ccccc3c(=O)[nH]2)ccc1O	x	n	x	x	9.0	13	12
CN1CCN(Cc2cc(Cl)c3cccnc3c2OC(=O)c2cccs2)CC1	n	x	n	n	n	x	x
Cc1ccc(O)c(NC(=O)C2CCCN2C(=O)OCc2ccccc2)c1 (stereo not given)	n	x	n	n	9.6	n	n
SMILES	SR-BI DiI-HDL act	H9c2 TAG inh	Vif imaging	SR-BI DiI inh	SMARCA2 activ	SMARCA2 conf	VP16 Luc act
Cc1nc2cc3nc(C)sc3cc2s1	n	n	n	n	9.0	8.7	6.7
Cc1sc(NC(=O)c2cccs2)nc1-c1ccccc1	n	n	n	n	n	x	x
COC(=O)C1=C(C)N(C)C(=NCc2cccc(C(F)(F)F)c2)NC1c1cccc(F)c1 (stereo not given)	x	x	x	x	n	x	x
CC(NC(=O)CCSCc1ccccc1F)c1ccccc1 (stereo not given)	n	x	n	n	12.4	n	n
CC1CCc2c(sc(/N=C/c3ccco3)c2C(N)=O)C1 (stereo not given)	n	n	n	n	8.8	n	6.2
O=C(Nc1ccon1)c1nc[nH]c1C(=O)N1CCN(c2ccccc2)CC1	n	n	n	n	n	x	x
COc1ccc(N2CC(=O)N(c3ccccc3)C2=S)cc1	n	n	n	n	11	8.7	n
C/C(=N/NC(=O)c1ccco1)c1cccnc1	n	x	n	n	8.3	n	n
CCc1ccc(NC(=O)NCc2cccnc2)cc1	n	n	x	n	n	x	x
O=c1c(-c2ccc(O)cc2)coc2cc(O)cc(O)c12	n	x	n	n	9.0	14	11
CCOC(=O)c1ccc(S(=O)(=O)Nc2nc3cc(S(=O)(=O)NC4=NCCCCC4)ccc3s2)cc1	n	n	n	n	n	x	x
COC(=O)[C@H](Cc1ccccc1)N1C[C@@H](N2CCC[C@H]2C)CS1(=O)=O	x	x	x	x	n	x	x
O=C(Nc1ccc2c(c1)ncn2-c1ccccc1)c1ccco1	n	x	u	n	11	16	7.9
Cc1ccccc1N1CCN(C2CCCN(C(=O)CSc3ccccn3)C2)CC1 (stereo not given)	x	n	n	x	n	x	x
COC(=O)C1=C(C)N(C)C(=NCc2ccccc2)NC1c1cccc(Cl)c1 (stereo not given)	x	x	x	x	n	x	x
Nc1nc2cc(S(=O)(=O)NC3=NCCCCC3)ccc2s1	x	n	n	x	9.8	n	n
CCOC(=O)C1CCCN(C(=O)c2ccc(OC)cc2OC)CC1 (stereo not given)	x	n	x	x	10	n	n
O=C(Nc1cccc(Cl)c1)NN(c1ccccc1)C1CCS(=O)(=O)C1 (stereo not given)	x	x	x	x	n	x	x
COc1ccc(/C=N/NC(=O)c2ccc(N(C)S(=O)(=O)c3ccccc3)cc2)c(OC)c1	n	x	n	n	n	x	x
COc1ccc(OC)c2nc(-c3ccc4c(c3)OCO4)ccc12	n	x	n	n	8.6	n	16
O=c1ccc(Cc2ccccn2)n[nH]1	n	n	n	n	9.5	n	n
Nc1ccccc1C(=O)NN=Cc1cccc([N+](=O)[O-])c1	x	x	x	x	9.1	15.0	n
CCCCOCCCNC(=O)C[C@H]1C[C@@]2(C(=O)OC)C(=C[C@H](C(C)(C)C)O[C@@H]2C)N(Cc2ccccc2)C1=O	x	x	x	x	n	x	x
CC(=O)NC1C(=O)N=C(SCC(=O)NCc2ccccc2)NC1=O (stereo not given)	n	x	n	n	10	n	n
CCN1CCN(c2ccc(S(=O)(=O)N3CCOCC3)cc2NC(=O)/C=C/c2ccc([N+](=O)[O-])cc2)CC1	n	n	n	n	11	35	n
SMILES	SR-BI DiI-HDL act	H9c2 TAG inh	Vif imaging	SR-BI DiI inh	SMARCA2 activ	SMARCA2 conf	VP16 Luc act
COc1ccc(-c2ccc(SCC(=O)NC3CCCCC3)nn2)cc1	n	x	n	n	n	x	x
CCCN(CCC)CCCNC(=S)Nc1ccc2nc(N3CCN(C)CC3)cc(C)c2c1	x	n	n	x	10.1	8.3	n
CCOC(=O)c1sc(N2C(=O)C(O)=C(C(=O)c3ccco3)C2c2ccco2)nc1C (stereo not given)	n	x	n	n	n	x	x
Cn1cc(-c2nc3ccccc3[nH]2)c2ccccc21	n	n	n	n	9.0	15	n
CC(C)CCN(C)[C@H]1C[C@H]2c3[nH]c4ccccc4c3CCN2C[C@H]1[C@H](C)O	x	x	x	x	n	x	x
Nc1ccn([C@@H]2O[C@H](C(=O)N[C@H](Cc3ccccc3)C(=O)N3CCN(CC(=O)N4CCCC4)CC3)[C@@H](O)[C@H]2O)c(=O)n1	x	x	x	x	n	x	x
O=C(/C=C/c1ccc(S(=O)(=O)N2CCOCC2)cc1)Nc1cc(F)ccc1F	n	n	n	n	9.0	n	n
